Measurements taken from paper PMC4714695 (Cancer Science, 2015).
Like-named read-outs stand apart in the source and are kept apart here.

Legend:
[1] = test system: Japanese patients with acute myeloid leukemia; assay: Electrocardiogram QTcF assessment; assay type: in vivo, human
[2] = Plasma pharmacokinetics; assay type: in vivo, human
[3] = test system: Japanese patients with acute myeloid leukemia; assay: Best response and remission duration; assay type: in vivo, human
Summary of the method: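 Same patients and dosing: 2-h IV infusion on days 1 and 15 of 28-day cycles, at 350, 400 or 450 mg. Best response (CR, CRi, PR) and remission duration judged by International Working Group and European Leukemia Net criteria. Assessed in peripheral blood and bone marrow, with imaging added for extramedullary disease. Efficacy cut-off 12 March 2015.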

[4] = test system: White patients with relapsed or refractory AML; conditions: cited from earlier work
[5] = human, plasma, intravenous, 350 mg
[6] = human, plasma, intravenous, 400 mg
[7] = human, plasma, intravenous, 450 mg

## CC[C@@H]1C(=O)N(C)c2cnc(Nc3ccc(C(=O)N[C@H]4CC[C@H](N5CCN(CC6CC6)CC5)CC4)cc3OC)nc2N1C(C)C [Volasertib]
[1]; 450 mg cohort 3 only
  Patients with >60 ms QTcF increase at end of infusion versus prior to infusion: two patients
[1]; all cohorts
  QTcF intervals >500 ms: No QTcF intervals >500 ms were reported
[1]; all dose cohorts
  Time of maximum increase in mean QTcF interval after start of infusion: 2 h
[1]; any cohort, during treatment
  Clinically relevant abnormalities in cardiologic assessment: No patients in any cohort developed clinically relevant abnormalities
[1]; post-dosing, all dose cohorts
  Time by which mean QTcF returned to near baseline: ≤ 24 h
[2]; 24 h after administration
  Mean plasma concentration relative to maximum plasma concentration: < 10%
[2]; dose range 350–450 mg
  Dose dependence of exposure: increased dose‐proportionally
[2]; human, plasma, intravenous
  Vd: 3540 to 4720 L
  clearance: 606 to 669 mL/min
  half-life: 108 to 130 h
[2]; [5]
  AUC(0-inf): 8720 ng·h/mL
  AUC(0-t): 7810 ng·h/mL
  Cmax: 756 ng/mL
  Tmax: 1.97 h
  clearance: 669 mL/min
  half-life: 117 h
[2]; [6]
  AUC(0-inf): 10400 ng·h/mL
  AUC(0-t): 9340 ng·h/mL
  Cmax: 762 ng/mL
  Tmax: 1.05 h
  clearance: 643 mL/min
  half-life: 130 h
[2]; [7]
  AUC(0-inf): 12400 ng·h/mL
  AUC(0-t): 11400 ng·h/mL
  Cmax: 1060 ng/mL
  Tmax: 1.53 h
  clearance: 606 mL/min
  half-life: 108 h
[2]; plasma, after first infusion of volasertib 350 mg (n = 7)
  AUC0–∞,norm (dose normalized), gMean (gCV%): 24.9 (27.8) ng·h/mL/mg
[2]; plasma, after first infusion of volasertib 400 mg (n = 4)
  AUC0–∞,norm (dose normalized), gMean (gCV%): 25.9 (54.7) ng·h/mL/mg
[2]; plasma, after first infusion of volasertib 450 mg (n = 8)
  AUC0–∞,norm (dose normalized), gMean (gCV%): 27.5 (22.8) ng·h/mL/mg
[3]; 350 mg (n = 7)
  Best overall response CR, patients: 1 n
  Best overall response PD, patients: 3 n
  Best overall response SD, patients: 3 n
  Patients with CR/CRi: 1 n
[3]; 350 mg (n = 7), listed as volasertib
  Best overall response CR, patients: One of seven patients
[3]; 350 mg, 1 patient with CR/CRi
  Remission duration, median (range): 358 days
[3]; 400 mg (n = 4)
  Best overall response CRi, patients: 2 n
  Best overall response SD, patients: 2 n
  Patients with CR/CRi: 2 n
[3]; 400 mg (n = 4), listed as volasertib
  Best overall response CRi, patients: two of four patients
[3]; 400 mg, 2 patients with CR/CRi
  Remission duration, median (range): 72 (70–74) days
[3]; 450 mg (n = 8)
  Best overall response CR, patients: 2 n
  Best overall response CRi, patients: 1 n
  Best overall response PD, patients: 1 n
  Best overall response PR, patients: 1 n
  Best overall response SD, patients: 3 n
  Patients with CR/CRi: 3 n
[3]; 450 mg, 3 patients with CR/CRi
  Remission duration, median (range): 96 (56–262) days
[3]; Total (N = 19)
  Best overall response CR, patients: 3 n
  Best overall response CR, share of patients: 15.8%
  Best overall response CRi, patients: 3 n
  Best overall response CRi, share of patients: 15.8%
  Best overall response PD, patients: 4 n
  Best overall response PD, share of patients: 21.1%
  Best overall response PR, patients: 1 n
  Best overall response PR, share of patients: 5.3%
  Best overall response SD, patients: 8 n
  Best overall response SD, share of patients: 42.1%
  Patients achieving best response of CR, CRi or PR: 36.8%
  Patients with CR/CRi: 6 n
[3]; Total, 6 patients with CR/CRi
  Remission duration, median (range): 85 (56–358) days
[3]; Total, 6 patients with CR/CRi, listed as volasertib
  Remission duration, median (range): 85 days
[3]; out of 19 treated patients
  Patients achieving best response of CR, CRi or PR: 7 patients
[3]; person, primary refractory M2 de novo AML, complex karyotype, CR after cycle 3
  Duration for which CR was maintained in one patient: 358 days
[4]; 400 mg
  DLT reported in White patients: mucosal inflammation
[4]; 450 mg
  DLT reported in White patients: pyrexia
[4]; volasertib monotherapy, phase I
  MTD in White patients: 450 mg
